According to ChEMBL document CHEMBL5058577, “EUbOPEN Chemogenomics Library 2 (Multiplex)” (2022):

Tested on: U2OS
Assay: Multiplex assay against U2OS
Format: toxicity, cell-based
Settings: human
Method in brief: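 Values for tubulin, mitochondrial-mass and membrane-permeability phenotypes are per cents of cells with healthy nuclei. These cells were identified by CellPathfinder machine-learning gating of live cells that had been stained at seeding with Hoechst33342, BioTracker Green Microtubule Cytoskeleton Dye, MitoTracker Red and Annexin V Alexa Fluor 680 and imaged on a CQ1 microscope at 37°C and 5% CO2 after compound addition. The gating first set Hoechst high-intensity objects apart from normal cells, then split normal cells into healthy, pyknosed or fragmented nuclei, and pyknosed cells into mitotic or apoptotic.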

[1] = 12 h, 1 µM, compound concentration 1 uM, replicate 1
[2] = 12 h, 1 µM, compound concentration 1 uM, replicate 2
[3] = 12 h, 10 µM, compound concentration 10 uM, replicate 1
[4] = 12 h, 10 µM, compound concentration 10 uM, replicate 2
[5] = 24 h, 1 µM, compound concentration 1 uM, replicate 1
[6] = 24 h, 1 µM, compound concentration 1 uM, replicate 2
[7] = 24 h, 10 µM, compound concentration 10 uM, replicate 1
[8] = 24 h, 10 µM, compound concentration 10 uM, replicate 2
[9] = 48 h, 1 µM, compound concentration 1 uM, replicate 1
[10] = 48 h, 1 µM, compound concentration 1 uM, replicate 2
[11] = 48 h, 10 µM, compound concentration 10 uM, replicate 1
[12] = 48 h, 10 µM, compound concentration 10 uM, replicate 2

Q: For CCCCCC(O)/C=C/[C@H]1C(=O)CC(O)C1C/C=C\CCCC(=O)O (stereo partly specified), which “Population Apoptotic (%)” value [1] is on record?
A: 60%

Q: What about the “Population Fragmented Nuclei (%)” value [1] of the same molecule?
A: 28%

Q: And the “Population Healthy Nuclei (%)” value [1]?
A: 59%

Q: And the “Population Hoechst High Intensity Objects (%)” value [1]?
A: 1%

Q: What about the “Population Membrane Permeable-Phenotype (%)” value [1] of the same molecule?
A: 5%

Q: What about the “Population Mitochondria Different-Phenotype (%)” value [1] of the same molecule?
A: 4%

Q: And the “Population Mitotic Cells (%)” value [1]?
A: 40%

Q: And the “Population Normal (%)” value [1]?
A: 98%

Q: And the “Population Pyknosed Nuclei (%)” value [1]?
A: 12%

Q: What about the “Population Tubulin-Different-Phenotype (%)” value [1] of the same molecule?
A: 4%

Q: What about the “Total Cell Count” value [1] of the same molecule?
A: 203

Q: And the “Population Apoptotic (%)” value [2]?
A: 88%

Q: What about the “Population Fragmented Nuclei (%)” value [2] of the same molecule?
A: 15%

Q: And the “Population Healthy Nuclei (%)” value [2]?
A: 76%

Q: And the “Population Hoechst High Intensity Objects (%)” value [2]?
A: 0%

Q: And the “Population Membrane Permeable-Phenotype (%)” value [2]?
A: 8%

Q: What about the “Population Mitochondria Different-Phenotype (%)” value [2] of the same molecule?
A: 6%

Q: And the “Population Mitotic Cells (%)” value [2]?
A: 11%

Q: What about the “Population Normal (%)” value [2] of the same molecule?
A: 99%

Q: What about the “Population Pyknosed Nuclei (%)” value [2] of the same molecule?
A: 8%

Q: And the “Population Tubulin-Different-Phenotype (%)” value [2]?
A: 8%

Q: And the “Total Cell Count” value [2]?
A: 113

Q: And the “Population Apoptotic (%)” value [3]?
A: 71%

Q: What about the “Population Fragmented Nuclei (%)” value [3] of the same molecule?
A: 23%

Q: What about the “Population Healthy Nuclei (%)” value [3] of the same molecule?
A: 69%

Q: What about the “Population Hoechst High Intensity Objects (%)” value [3] of the same molecule?
A: 2%

Q: What about the “Population Membrane Permeable-Phenotype (%)” value [3] of the same molecule?
A: 8%

Q: And the “Population Mitochondria Different-Phenotype (%)” value [3]?
A: 3%

Q: What about the “Population Mitotic Cells (%)” value [3] of the same molecule?
A: 28%

Q: What about the “Population Normal (%)” value [3] of the same molecule?
A: 97%

Q: And the “Population Pyknosed Nuclei (%)” value [3]?
A: 7%

Q: What about the “Population Tubulin-Different-Phenotype (%)” value [3] of the same molecule?
A: 5%

Q: What about the “Total Cell Count” value [3] of the same molecule?
A: 190

Q: And the “Population Apoptotic (%)” value [4]?
A: 66%

Q: And the “Population Fragmented Nuclei (%)” value [4]?
A: 16%

Q: What about the “Population Healthy Nuclei (%)” value [4] of the same molecule?
A: 73%

Q: And the “Population Membrane Permeable-Phenotype (%)” value [4]?
A: 10%

Q: What about the “Population Mitochondria Different-Phenotype (%)” value [4] of the same molecule?
A: 2%

Q: And the “Population Mitotic Cells (%)” value [4]?
A: 33%

Q: What about the “Population Pyknosed Nuclei (%)” value [4] of the same molecule?
A: 9%

Q: And the “Population Tubulin-Different-Phenotype (%)” value [4]?
A: 4%

Q: What about the “Total Cell Count” value [4] of the same molecule?
A: 94

Q: What about the “Population Apoptotic (%)” value [5] of the same molecule?
A: 86%

Q: What about the “Population Fragmented Nuclei (%)” value [5] of the same molecule?
A: 27%

Q: And the “Population Healthy Nuclei (%)” value [5]?
A: 63%

Q: And the “Population Hoechst High Intensity Objects (%)” value [5]?
A: 2%

Q: What about the “Population Membrane Permeable-Phenotype (%)” value [5] of the same molecule?
A: 3%

Q: And the “Population Mitochondria Different-Phenotype (%)” value [5]?
A: 0%

Q: What about the “Population Mitotic Cells (%)” value [5] of the same molecule?
A: 13%

Q: What about the “Population Normal (%)” value [5] of the same molecule?
A: 98%

Q: And the “Population Pyknosed Nuclei (%)” value [5]?
A: 8%

Q: And the “Population Tubulin-Different-Phenotype (%)” value [5]?
A: 1%

Q: And the “Total Cell Count” value [5]?
A: 250

Q: What about the “Population Apoptotic (%)” value [6] of the same molecule?
A: 90%

Q: And the “Population Fragmented Nuclei (%)” value [6]?
A: 16%

Q: What about the “Population Healthy Nuclei (%)” value [6] of the same molecule?
A: 74%

Q: And the “Population Hoechst High Intensity Objects (%)” value [6]?
A: 0%

Q: And the “Population Membrane Permeable-Phenotype (%)” value [6]?
A: 5%

Q: What about the “Population Mitochondria Different-Phenotype (%)” value [6] of the same molecule?
A: 7%

Q: And the “Population Mitotic Cells (%)” value [6]?
A: 9%

Q: What about the “Population Normal (%)” value [6] of the same molecule?
A: 99%

Q: And the “Population Tubulin-Different-Phenotype (%)” value [6]?
A: 4%

Q: What about the “Total Cell Count” value [6] of the same molecule?
A: 131

Q: What about the “Population Apoptotic (%)” value [7] of the same molecule?
A: 100%

Q: And the “Population Fragmented Nuclei (%)” value [7]?
A: 23%

Q: What about the “Population Healthy Nuclei (%)” value [7] of the same molecule?
A: 66%

Q: What about the “Population Hoechst High Intensity Objects (%)” value [7] of the same molecule?
A: 1%

Q: What about the “Population Membrane Permeable-Phenotype (%)” value [7] of the same molecule?
A: 6%

Q: And the “Population Mitochondria Different-Phenotype (%)” value [7]?
A: 4%

Q: And the “Population Mitotic Cells (%)” value [7]?
A: 0%

Q: And the “Population Normal (%)” value [7]?
A: 98%

Q: What about the “Population Pyknosed Nuclei (%)” value [7] of the same molecule?
A: 9%

Q: And the “Population Tubulin-Different-Phenotype (%)” value [7]?
A: 4%

Q: And the “Total Cell Count” value [7]?
A: 216

Q: What about the “Population Apoptotic (%)” value [8] of the same molecule?
A: 90%

Q: And the “Population Fragmented Nuclei (%)” value [8]?
A: 16%

Q: What about the “Population Healthy Nuclei (%)” value [8] of the same molecule?
A: 74%

Q: What about the “Population Hoechst High Intensity Objects (%)” value [8] of the same molecule?
A: 2%

Q: And the “Population Membrane Permeable-Phenotype (%)” value [8]?
A: 5%

Q: And the “Population Mitochondria Different-Phenotype (%)” value [8]?
A: 1%

Q: And the “Population Mitotic Cells (%)” value [8]?
A: 10%

Q: What about the “Population Normal (%)” value [8] of the same molecule?
A: 97%

Q: And the “Population Pyknosed Nuclei (%)” value [8]?
A: 8%

Q: And the “Population Tubulin-Different-Phenotype (%)” value [8]?
A: 2%

Q: What about the “Total Cell Count” value [8] of the same molecule?
A: 118

Q: And the “Population Apoptotic (%)” value [9]?
A: 89%

Q: And the “Population Fragmented Nuclei (%)” value [9]?
A: 19%

Q: And the “Population Healthy Nuclei (%)” value [9]?
A: 71%

Q: And the “Population Hoechst High Intensity Objects (%)” value [9]?
A: 2%

Q: What about the “Population Membrane Permeable-Phenotype (%)” value [9] of the same molecule?
A: 4%

Q: What about the “Population Mitochondria Different-Phenotype (%)” value [9] of the same molecule?
A: 3%

Q: And the “Population Mitotic Cells (%)” value [9]?
A: 10%

Q: What about the “Population Normal (%)” value [9] of the same molecule?
A: 97%

Q: And the “Population Pyknosed Nuclei (%)” value [9]?
A: 8%

Q: What about the “Population Tubulin-Different-Phenotype (%)” value [9] of the same molecule?
A: 2%

Q: And the “Total Cell Count” value [9]?
A: 334

Q: What about the “Population Apoptotic (%)” value [10] of the same molecule?
A: 100%

Q: And the “Population Fragmented Nuclei (%)” value [10]?
A: 13%

Q: And the “Population Healthy Nuclei (%)” value [10]?
A: 79%

Q: And the “Population Membrane Permeable-Phenotype (%)” value [10]?
A: 5%

Q: And the “Population Mitochondria Different-Phenotype (%)” value [10]?
A: 4%

Q: What about the “Population Mitotic Cells (%)” value [10] of the same molecule?
A: 0%

Q: What about the “Population Pyknosed Nuclei (%)” value [10] of the same molecule?
A: 7%

Q: And the “Population Tubulin-Different-Phenotype (%)” value [10]?
A: 3%

Q: And the “Total Cell Count” value [10]?
A: 189

Q: And the “Population Apoptotic (%)” value [11]?
A: 89%

Q: And the “Population Fragmented Nuclei (%)” value [11]?
A: 23%

Q: What about the “Population Healthy Nuclei (%)” value [11] of the same molecule?
A: 67%

Q: What about the “Population Hoechst High Intensity Objects (%)” value [11] of the same molecule?
A: 3%

Q: What about the “Population Membrane Permeable-Phenotype (%)” value [11] of the same molecule?
A: 6%

Q: And the “Population Mitochondria Different-Phenotype (%)” value [11]?
A: 3%

Q: And the “Population Mitotic Cells (%)” value [11]?
A: 10%

Q: And the “Population Normal (%)” value [11]?
A: 96%

Q: And the “Population Pyknosed Nuclei (%)” value [11]?
A: 9%

Q: And the “Population Tubulin-Different-Phenotype (%)” value [11]?
A: 4%

Q: What about the “Total Cell Count” value [11] of the same molecule?
A: 302

Q: And the “Population Apoptotic (%)” value [12]?
A: 100%

Q: What about the “Population Fragmented Nuclei (%)” value [12] of the same molecule?
A: 21%

Q: And the “Population Healthy Nuclei (%)” value [12]?
A: 70%

Q: What about the “Population Hoechst High Intensity Objects (%)” value [12] of the same molecule?
A: 2%

Q: And the “Population Membrane Permeable-Phenotype (%)” value [12]?
A: 7%

Q: What about the “Population Mitotic Cells (%)” value [12] of the same molecule?
A: 0%

Q: What about the “Population Normal (%)” value [12] of the same molecule?
A: 97%

Q: What about the “Population Pyknosed Nuclei (%)” value [12] of the same molecule?
A: 7%

Q: And the “Population Tubulin-Different-Phenotype (%)” value [12]?
A: 3%

Q: And the “Total Cell Count” value [12]?
A: 161
